The results in this text go back to ChEMBL document CHEMBL1221286, “Development of methotrexate proline prodrug to overcome resistance by MDA-MB-231 cells” (Bioorg Med Chem Lett, 2010).

Structures are written as SMILES.

One data set deals with Caco-2. Put plainly: Cytotoxicity against human Caco-2 cells assessed as cell viability by XTT assay. It is filed as functional, cell-based. In a few lines: (§1)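 Cells were seeded at 5 × 10^4 per well and grown 48 h at 37 °C, 5% CO2, before medium renewal. Drugs were added at a range of concentrations for 24 h. XTT was added for 4 h, then absorbance read at 490 nm against medium-only controls. Viability was plotted versus concentration to estimate EC50 (mean ± SD, n = 3).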
(In general: Tetrazolium dyes change colour on reduction, which living cells bring about.)

The subject of a further data set is MCF7. Put plainly: Cytotoxicity against human MCF7 cells assessed as cell viability by XTT assay. The format is functional, cell-based. In a few lines: as §1
The subject of a further data set is MDA-MB-231. In words: Cytotoxicity against human MDA-MB-231 cells assessed as cell viability by XTT assay. The format is functional, cell-based. In a few lines: as §1
For data set [1], the species on record is Sus scrofa. Put plainly: Activity of pig kidney prolidase measured per gram of protein. In short, it runs like this: (§2)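 Pro-MTX (1 mM) hydrolysed by porcine kidney prolidase at 40 °C. Enzyme was first activated 30 min at 40 °C in 50 mM Tris–HCl (pH 8.0) with 200 mM MnCl2 and 30 mM glutathione. Samples were taken at 15 min, 30 min and 1 h and quenched with equal volume 10% TFA. Released proline was assayed colorimetrically (Chinard's reagent, 90 °C 10 min, A495). Inhibitor runs added Cbz-Pro equimolar to substrate.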

For data set [2], the target named is T1, Xaa-Pro dipeptidase (Homo sapiens) (UniProt P12955).
T1 sequence (whole entry): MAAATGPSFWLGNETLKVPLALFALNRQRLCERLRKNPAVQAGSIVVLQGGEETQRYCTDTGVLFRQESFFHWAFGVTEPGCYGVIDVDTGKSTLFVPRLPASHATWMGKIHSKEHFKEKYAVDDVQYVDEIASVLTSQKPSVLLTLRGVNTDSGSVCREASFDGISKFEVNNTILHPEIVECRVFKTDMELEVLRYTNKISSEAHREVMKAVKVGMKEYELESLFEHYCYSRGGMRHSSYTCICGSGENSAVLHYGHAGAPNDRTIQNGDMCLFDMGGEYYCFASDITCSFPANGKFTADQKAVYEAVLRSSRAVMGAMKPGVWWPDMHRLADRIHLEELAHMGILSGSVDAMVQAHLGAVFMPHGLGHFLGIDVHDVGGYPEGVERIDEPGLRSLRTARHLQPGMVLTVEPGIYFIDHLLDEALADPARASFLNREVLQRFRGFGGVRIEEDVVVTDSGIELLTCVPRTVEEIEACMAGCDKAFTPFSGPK
Put plainly: Activity of prolidase in human Caco-2 cells measured per gram of protein. It is filed as cell-based. In a few lines: (§3)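 Cells were grown to 90% confluence, trypsinized, PBS-washed, and lysed in 1% Triton X-100/PBS. Lysate was spun 18,000 rpm, 30 min, 4 °C. Supernatant was activated 2 h at 37 °C with Tris–HCl/200 mM MnCl2/30 mM glutathione. 1 mM Pro-MTX was then added at 37 °C, sampled at 15, 30 and 60 min, and TFA-quenched. Proline was read colorimetrically; specific activity is per µg protein. Cbz-Pro inhibitor was equimolar.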

Data set [3] addresses T1, Xaa-Pro dipeptidase (Homo sapiens). Put plainly: Activity of prolidase in human HeLa cells measured per gram of protein. The format is cell-based. In a few lines:
as §3

The species entered for data set [4] is Sus scrofa. In words: Activity of pig kidney prolidase measured per gram of protein in presence of Cbz-pro. In a few lines: as §2
For data set [5], the target named is T1, Xaa-Pro dipeptidase (Homo sapiens). In words: Activity of prolidase in human Caco-2 cells measured per gram of protein in presence of Cbz-pro. It is filed as cell-based. In a few lines:
as §3

Data set [6] shares this target. Put plainly: Activity of prolidase in human HeLa cells measured per gram of protein in presence of Cbz-pro. It is filed as cell-based. In short, it runs like this: as §3
A short description of data set [7]: Chemical stability of the compound in phosphate buffer saline of pH 7.4. The format is physicochemical.

As a reminder, the EC50 is the concentration at which the effect is half-maximal.

On to `CN(Cc1cnc2nc(N)nc(N)c2n1)c1ccc(C(=O)N[C@@H](CCC(=O)O)C(=O)O)cc1` [METHOTREXATE], for which the half-maximal effective concentration (EC50) turned out to be 1.1 µM in the data set with Caco-2, 0.9 µM in the data set on MCF7 and 80 µM in the data set on MDA-MB-231.

Consider `CN(Cc1cnc2nc(N)nc(N)c2n1)c1ccc(C(=O)N[C@H](CCC(=O)O)C(=O)N2CCC[C@@H]2C(=O)O)cc1`, for which the Activity in the data set listed under Sus scrofa [1] was determined as 19 pmol/min; in data set [2], 0.42 pmol/min; in [3], 0.35 pmol/min; in the data set filed under Sus scrofa [4], 8.15 pmol/min; in [5], 0.28 pmol/min; in [6], 0.19 pmol/min. In addition, the figures for the EC50 with Caco-2, in the data set with MCF7 and in the data set on MDA-MB-231 were 5.6 µM, 5.2 µM and 11 µM, respectively. For the same compound, in [7], the Stability entry is listed as “Stable”.
